Compound activity deposited in PubChem BioAssay by Johns Hopkins Ion Channel Center.
MrgX1 antagonist – antagonists of human MrgX1 receptor. Q96LB2. MRGX1-HEK293 calcium flux, Fluo-4, BAM8-22 antagonism; active compounds read low. B-score at 10 µM. hit rate 1.3% among 310,000. AID 588676;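 active = calcium-response B-score plate-corrected more than 3 library SD below zero, starting fluorescence within 5 deviations, no agonist response on first addition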;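 also: peak minus trough fluorescence over baseline after final BAM8-22 challenge near maximal dose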
Target sequence (Q96LB2 whole entry, looked up): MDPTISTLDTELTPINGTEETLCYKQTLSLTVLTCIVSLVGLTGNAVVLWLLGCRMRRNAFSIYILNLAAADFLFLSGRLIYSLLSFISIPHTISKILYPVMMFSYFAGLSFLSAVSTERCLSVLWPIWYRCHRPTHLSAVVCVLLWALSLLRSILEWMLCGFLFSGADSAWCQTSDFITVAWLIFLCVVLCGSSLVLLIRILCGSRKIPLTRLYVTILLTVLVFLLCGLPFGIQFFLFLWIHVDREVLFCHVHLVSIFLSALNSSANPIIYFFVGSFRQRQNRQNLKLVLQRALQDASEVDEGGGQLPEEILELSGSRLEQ
RGS4 pot – potentiators or activators of RGS4; hit rate 0.92% among 310,000; HEK293 M3R/inducible RGS4, carbachol calcium flux Fluo4; active compounds read low; B-score at 10 µM;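 active = B-score of the integrated calcium signal more than 4 SD below the library mean, with starting fluorescence not abnormally high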;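 also: negative B-score means reduced calcium response which marks RGS4 activation or potentiation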
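test system = HEK293 cells with stable M3R and inducible RGS4 | schedule = recording 10 s baseline at 1 Hz, 100 s post-agonist | technique = Fluo4-AM (2 µM) calcium-flux fluorescence, kinetic read | measure = Agonist-evoked peak-minus-minimum fluorescence over baseline, integrated ratio, B score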
MrgX1 ag – agonists of human MrgX1 receptor; Q96LB2; MrgX1-HEK293 cells, Fluo-4 calcium fluorescence, agonist mode; active compounds read high; B-score at 10 µM; hit rate 0.44% among 310,000; AID 588627;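 active = calcium response B-score plate-corrected fluorescence ratio at least 3 library SD, with starting fluorescence B-score inside 5 SD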
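Assay system: MrgX1-expressing HEK293 cells / Amount: fifteen thousand cells per well / Doses: test compound in the initial addition of three / Timing: cells plated overnight, dye loaded 0.5 h 37 °C, 0.5 h room temperature / Technique: kinetic calcium dye fluorescence, Fluo-4 NW / Control set: positive and negative controls per plate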
RGS4 inh – human RGS4 inhibition. HEK293 M3R/RGS4 inducible, Fluo-4 calcium flux; active compounds read high; triggered by carbachol at its EC20. P49798. B-score at 10 µM. hit rate 0.45% among 310,000;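 active = B-score, a plate-corrected calcium signal, over three deviations above library mean, with baseline fluorescence within five deviations of library mean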;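 also: RGS4 expression induced by doxycycline in cells with stable M3 receptor; B-score is computed from the integrated fluorescence ratio over baseline after carbachol; higher B-score means a larger calcium signal and so more RGS4 inhibition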
Target sequence (P49798 whole entry, looked up): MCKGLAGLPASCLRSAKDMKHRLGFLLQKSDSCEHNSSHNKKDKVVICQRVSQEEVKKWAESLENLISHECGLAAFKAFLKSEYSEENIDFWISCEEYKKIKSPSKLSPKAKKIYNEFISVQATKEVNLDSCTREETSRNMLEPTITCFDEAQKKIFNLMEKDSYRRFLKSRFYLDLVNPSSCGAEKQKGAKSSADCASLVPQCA
MrgX1 PAM – allosterically activates human MrgX1 receptor signaling; MrgX1-HEK293, Fluo-4 calcium flux, FDSS; active compounds read high; Q96LB2; hit rate 0.63% among 310,000; B-score at 10 µM; AID 588675;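 active = plate-corrected calcium response at least 3 library SD above typical, normal starting fluorescence, not activating the receptor alone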;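 also: compound read alongside a low EC10 to EC30 dose of BAM8-22 agonist; peak minus trough fluorescence over baseline measured at the second addition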
An asterisk follows results filed as active; i = inactive; / = not tested or not shown. Compounds with a hit are over-represented: about 3.5% of the library has one in this group of screens.

SMILES | MrgX1 antagonist | RGS4 pot | MrgX1 ag | RGS4 inh | MrgX1 PAM
COc1ccc2c(c1)C(c1ccc(C)o1)=NNC(c1ccccc1)=N2 | -8.4* | i | i | i | i
Cc1ccc(N2CC(C(=O)Nc3c4c(nn3C(C)(C)C)CS(=O)(=O)C4)CC2=O)cc1C (stereo not drawn) | i | i | i | i | i
COc1ccc([N+](=O)[O-])cc1NC(=O)C(C)OC(=O)c1ccccn1 (stereo not drawn) | i | i | i | i | i
Cc1ccc[n+](CC(=O)c2cc3ccccc3oc2=O)c1 | i | -9.9* | i | i | i
CCOC(=O)CSc1nnc(CNC(=O)c2ccc([N+](=O)[O-])cc2)n1C | i | i | i | i | i
O=C1C(=O)N(CCCc2ccccc2)c2ccccc21 | i | i | 38* | i | i
Cc1ccc(C#CC[N+]2(CC#Cc3ccc(C)cc3)CCCCC2)cc1 | i | -7.1* | i | i | i
CCOC(=O)Cc1cc(-c2ccc(F)cc2)nc2ccc3ccccc3c12 | i | i | i | i | i
CCN(CC)CCn1c(SCC(=O)Nc2cccc(OC)c2)nc2c(sc3ccccc32)c1=O | i | i | i | i | i
CCOC(=O)C1=NN(C(=O)Cc2ccccc2)C(O)(c2ccc(Cl)cc2)C1 (stereo not drawn) | i | i | i | i | i
CCN(CC)CCNC(=O)c1ccc(NC(=O)c2cn(-c3ccc(F)cc3)nc2-c2cccc(OC)c2)cc1 | i | -11* | i | i | i
O=C(O)c1cccc(-c2ccc(/C=C3/SC(=Nc4ccccc4)N(Cc4cccnc4)C3=O)o2)c1 | -5.1* | i | i | i | i
Cc1ccccc1N/C(=C(/C(Cl)=C(Cl)Cl)[N+](=O)[O-])n1nnc2ccccc21 | -5* | i | i | i | i
CS(=O)(=O)C1=NSC2=NC(=O)/C(=C\c3ccc(OC(=O)c4ccco4)cc3)C(=N)N21 | i | i | i | i | 25*
CCCCCOc1ccc(C(=O)CCC(=O)Nc2ccc(NC(C)=O)cc2)cc1 | i | i | i | i | i
Cc1cccc(-c2cc(C(=O)Nc3ccc4c(c3)OCCO4)c3ccccc3n2)c1 | i | -7.2* | i | i | i
Cc1ccc(C)c2sc(N3CCN(C(=O)c4ccc([N+](=O)[O-])o4)CC3)nc12 | -7.5* | i | i | i | i
FC(F)(F)c1cc(CCN2C(=S)NC[C@@H]2CC2CCCCC2)cc(C(F)(F)F)c1 | i | -9.8* | i | i | i
CSc1ccc(CN2CCC(Oc3cccc(C(=O)N4CCCC4)c3)CC2)cc1 | i | i | i | i | i
C=CCCC(=O)N1CCCC(Cc2cccc(Cl)c2)(C(=O)OCC)C1 (stereo not drawn) | i | i | i | i | i
Cc1nn(-c2ccccc2)c(N)c1Sc1cccc([N+](=O)[O-])c1 | i | i | i | i | i
COc1ccc(Nc2nc(C)nc3c2oc2ccccc23)c(OC)c1 | i | i | i | i | i
COc1ccc(C(=O)COC(=O)c2ccc(OC)c(OC)c2)cc1OC | i | i | i | i | i
COc1ccccc1OCCC(=O)OCC(=O)NC(C)c1ccccc1 (stereo not drawn) | -6.1* | i | i | i | i
CCN(CC)S(=O)(=O)c1ccc(OC(C)C)c(NC(=O)c2c3c(nc4ccccc24)CCN(Cc2ccccc2)C3)c1 | -5* | i | i | i | i
SMILES | MrgX1 antagonist | RGS4 pot | MrgX1 ag | RGS4 inh | MrgX1 PAM
Cc1nn(Cc2c(Cl)cccc2Cl)c(C)c1NC(=O)CCCn1nc(C)c([N+](=O)[O-])c1C | -4.5* | i | i | i | i
CC(OC(=O)c1ccccc1C(=O)N(C)c1ccccc1)C(=O)Nc1ccccc1[N+](=O)[O-] (stereo not drawn) | i | i | i | i | i
CC1=C(C(=O)Nc2cccc(C(=O)N3CCC(C(N)=O)CC3)c2)SCCO1 | i | i | i | i | i
COc1ccc(N2C(=O)N[C@@H](Cc3ccccc3)C2=O)cc1OC | i | i | i | i | i
COc1ccc(/C=C/C(=O)N(Cc2cccs2)C2CCS(=O)(=O)C2)cc1 (stereo not drawn) | i | -7.5* | i | i | i
Cc1ccc(Cl)cc1NC(=O)C1CC1c1ccccc1 (stereo not drawn) | i | i | i | i | i
Cc1cccc(OCC(=O)NC2CCCC2)c1 | i | i | i | i | i
NC(=O)C(c1ccccc1)c1ccc(C(=O)c2ccccc2)cc1 (stereo not drawn) | i | i | i | i | i
C[N+]1(CC#CC(O)(c2ccccc2)c2ccccc2)CCCC1 | i | -8.4* | i | i | i
CN(CC(=O)Nc1c(Cl)cccc1Cl)C(=O)c1cc(-c2cccs2)nn1-c1ccccc1 | i | i | i | i | i
CN(CC(=O)Nc1ccc(F)cc1)S(=O)(=O)c1ccc2c(c1)c(=O)n(C)c(=O)n2C | i | i | i | i | i
CCN1CCN(c2ccc(S(=O)(=O)N3CCOCC3)cc2NC(=O)c2ccc(F)cc2Cl)CC1 | i | i | i | i | i
O=C(Nc1c(C(=O)O)[nH]c2ccc(F)cc12)c1cccc(C(F)(F)F)c1 | i | i | i | i | i
CCOC(=O)c1c(-c2cccc([N+](=O)[O-])c2)csc1NC(=O)C1CC1 | i | -7.7* | i | i | i
O=C(c1ccc(=O)n(Cc2ccc(Cl)c(Cl)c2)c1)N1CCOCC1 | -7.4* | i | i | i | i
COc1ccc(NC(=O)c2ccc(Br)c(S(=O)(=O)N3CCOCC3)c2)cc1 | i | i | i | i | i
Cc1cccc(N2CCN(C(=O)c3cn(C)c(=O)c4c3c3ccccc3n4C)CC2)c1C | i | i | i | i | 9.5*
Cc1ccc(Cc2c(C)nc3nc(SCC(=O)NCCCN4CCCCC4)nn3c2C)cc1 | i | i | i | i | i
Cc1coc2cc3oc(=O)c(CCC(=O)NC4CC4)c(C)c3cc12 | i | i | i | i | 9.4*
CC1(C)Cc2ccccc2-c2nc(NCCO)n(-c3ccccc3)c(=O)c21 | i | i | i | i | i
NC(=O)N=Nc1c(O)n(Cc2ccccc2)c2ccc(Br)cc12 | i | i | i | i | i
CCOC(=O)c1ccc(S(=O)(=O)NNC(=O)c2cccc(N(C)C)c2)cc1 | i | i | i | i | 7.1*
N=C1C2=C3Sc4ccccc4N3CCCC2=NN1c1cccc(S(=O)(=O)O)c1 | i | i | i | i | i
